These results are taken from ChEMBL document CHEMBL2086367, “Novel oxysterols activate the Hedgehog pathway and induce osteogenesis” (Bioorg Med Chem Lett, 2012).

Data set [1] concerns the target Sonic hedgehog protein (Mus musculus, UniProt Q62226). Description: Activation of SHh in mouse Light2 cells assessed as induction of Gli-mediated luciferase activity after 24 hrs by reporter gene assay. The format is cell-based. An outline of the steps:
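SHHLight2 cells (8×Gli response elements driving firefly luciferase; constitutive Renilla) seeded at 10,000 cells/well in DMEM/10% FCS. After 24 h, compound added in DMEM/0.5% FCS, triplicate wells. Firefly and Renilla luciferase read 24 h later; firefly divided by Renilla per well, expressed relative to DMSO-treated cells.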

Data set [2] in a line: Metabolic stability in human liver microsomes assessed as compound remaining after 1 hr. It is filed as ADME, Microsome. The note with it: read-out: Stability. For orientation: Microsomes from liver hold many membrane-bound enzymes, among them those of drug oxidation.
Data set [3] deals with Rattus norvegicus. Description: Osteogenetic activity in Sprague-Dawley rat assessed as increase in mechanical stability of the vertebral segments at 4 mg/kg measured after 8 weeks by manual palpation. It is filed as functional, organism-based. The arrangement: dose 4 mg/kg. An outline of the steps: (§1)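 Sprague Dawley rats; compound in DMSO at 50 mg/mL, 40 µL loaded onto collagen sponge, held 1–2 h at room temperature, implanted bilaterally between L4 and L5 after decorticating transverse processes; 4 mg/kg. After 8 weeks, segment stability scored by manual palpation (n = 10/group, Kruskal-Wallis); formalin-fixed tissue scanned by microCT at 18 µm resolution for callus bone volume.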

The test system of data set [4] is C3H 10T1/2. Kind of data set: Osteogenetic activity in mouse C3H10T1/2 cells assessed as increase in osteocalcin expression at 3.3 uM after 10 days by RT-PCR analysis relative to control. The format is functional.
Data set [5] has as its system Rattus norvegicus. Kind of data set: Osteogenetic activity in Sprague-Dawley rat assessed as increase in bone volume in callus at 4 mg/kg measured after 8 weeks by MicroCT analysis. It is filed as functional, organism-based. The arrangement: dose 4 mg/kg. An outline of the steps:
as §1

A short description of data set [6]: Half life in human liver microsomes incubated up to 60 mins. It is filed as ADME, Microsome. Put shortly: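 Pooled human liver microsomes with NADPH; sampling at 0, 15, 30, 45 and 60 min to derive intrinsic clearance half-life.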
Data set [7] in a line: Half life in human liver microsomes incubated up to 120 mins at pH 7.4. The format is ADME, Microsome.

The source made the active and inactive calls. The calls are words filed in the database; no cut-off is given here. Where only a bound is given, the exact number is not on record here.

Chain of Sonic hedgehog protein (Q62226 25-198 limits assumed): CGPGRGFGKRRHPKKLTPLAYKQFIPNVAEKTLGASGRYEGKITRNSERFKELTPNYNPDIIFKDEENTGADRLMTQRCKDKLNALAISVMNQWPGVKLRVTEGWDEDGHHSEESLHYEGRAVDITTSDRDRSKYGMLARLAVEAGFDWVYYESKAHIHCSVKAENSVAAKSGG

On to `CCCCCC[C@@](O)(CC)[C@H]1CC[C@H]2[C@@H]3C[C@H](O)[C@H]4C[C@@H](O)CC[C@]4(C)[C@H]3CC[C@]12C`, for which the EC50 (in general, the midpoint of the concentration-response curve) in data set [1] amounted to 2900 nM. In addition, the remaining at 1 h in data set [2] was 9%.
Turning to `CCCCCC[C@](C)(O)[C@H]1CC[C@H]2[C@@H]3C[C@H](O)[C@H]4C[C@@H](O)CC[C@]4(C)[C@H]3CC[C@@]21C`, the EC50 in data set [1] stood at 400 nM. In addition, the remaining at 1 h in data set [2] was determined as 2%. In addition, in data set [3], the result was inactive. Further, the “fold change (FC)” value in data set [4] worked out at 36. Moreover, the result in data set [5] was Active.
As to `C[C@]12CC[C@H](O)C[C@@H]1[C@@H](O)C[C@@H]1[C@@H]2CC[C@@]2(C)[C@H]1CC[C@@H]2[C@@](C)(O)CCCc1cccnc1`, the EC50 in data set [1] came out at 1200 nM.
`[2H][C@H](CC(C)C)[C@@H]([2H])[C@](C)(O)[C@H]1CC[C@H]2[C@@H]3C[C@H](O)[C@H]4C[C@@H](O)CC[C@]4(C)[C@H]3CC[C@]12C`: the half-life (commonly how long it takes for the measured level to halve) in data set [6] was 5 min. In data set [1], the EC50 amounted to 1100 nM.
Consider `CC(C)CCC[C@@](C)(O)[C@H]1CC[C@H]2[C@@H]3C[C@H](O)[C@H]4C[C@@H](O)CC[C@]4(C)[C@H]3CC[C@@]21C`, for which the EC50 in data set [1] is above 10000 nM.
With `[2H]C([2H])(CC(C)C)C([2H])([2H])[C@](C)(O)[C@H]1CC[C@H]2[C@@H]3C[C@H](O)[C@H]4C[C@@H](O)CC[C@]4(C)[C@H]3CC[C@@]21C`, in data set [1], the EC50 amounted to 800 nM. The compound also came in with a half-life in data set [7] above 120 min. The remaining at 1 h in data set [2] is 100%. In addition, in data set [4], the “fold change (FC)” value is 17.
As to `COCCCC[C@](C)(O)[C@H]1CC[C@H]2[C@@H]3C[C@H](O)[C@H]4C[C@@H](O)CC[C@]4(C)[C@H]3CC[C@@]21C`, in data set [1], the 50% effective concentration (EC50) worked out at 3100 nM. Also, the remaining at 1 h in data set [2] is 35%. The “fold change (FC)” value in data set [4] worked out at 3.
The like results for `C[C@]12CC[C@H](O)C[C@@H]1[C@@H](O)C[C@@H]1[C@@H]2CC[C@@]2(C)[C@H]1CC[C@@H]2[C@@](C)(O)CCCc1ccccc1` were, in that order, 2500 nM, 1% and 2.
`CC(C)CCC[C@](C)(O)[C@H]1CC[C@H]2[C@@H]3C[C@H](O)[C@H]4C[C@@H](O)CC[C@]4(C)[C@H]3CC[C@@]21C` returned a half-life in data set [6] of 4 min. Also, the concentration giving a half-maximal response (EC50) in data set [1] came to 800 nM. Further, the remaining at 1 h in data set [2] turned out to be 3%. The result in data set [3] and in data set [3] (tested as the 2H-labelled form) was inactive. For the same compound, the “fold change (FC)” value in data set [4] was 15. Also, the outcome in data set [5] and in data set [5] (tested as the 2H-labelled form) was Active.
For the compound `C[C@]12CC[C@H](O)C[C@@H]1[C@@H](O)C[C@@H]1[C@@H]2CC[C@@]2(C)[C@H]1CC[C@@H]2[C@@](C)(O)CCCc1ccncc1`, in data set [1], the EC50 was above 5000 nM. Further, the “fold change (FC)” value in data set [4] turned out to be 2.
Regarding `CCCCCC[C@@](O)(c1ccccc1)[C@H]1CC[C@H]2[C@@H]3C[C@H](O)[C@H]4C[C@@H](O)CC[C@]4(C)[C@H]3CC[C@@]21C`, in data set [1], the 50% effective concentration (EC50) was above 10000 nM. Also, in data set [2], the remaining at 1 h was found to be 69%.
As for `[2H][C@@H](CC(C)C)[C@H]([2H])[C@](C)(O)[C@H]1CC[C@H]2[C@@H]3C[C@H](O)[C@H]4C[C@@H](O)CC[C@]4(C)[C@H]3CC[C@]12C`, the EC50 in data set [1] is 1000 nM. For the same compound, the half-life in data set [7] is above 120 min.
As for `[2H]C([2H])(CCCC)C([2H])([2H])[C@](C)(O)[C@H]1CC[C@H]2[C@@H]3C[C@H](O)[C@H]4C[C@@H](O)CC[C@]4(C)[C@H]3CC[C@@]21C`, the half-maximal effective concentration (EC50) in data set [1] was 300 nM. Besides, the remaining at 1 h in data set [2] is 100%. Besides, the “fold change (FC)” value in data set [4] turned out to be 35.
Consider `CCCCCCC[C@](C)(O)[C@H]1CC[C@H]2[C@@H]3C[C@H](O)[C@H]4C[C@@H](O)CC[C@]4(C)[C@H]3CC[C@@]21C`, for which, in data set [1], the EC50 was 500 nM. Further, the “fold change (FC)” value in data set [4] was determined as 17.
The like results for `CCCCC[C@](C)(O)[C@H]1CC[C@H]2[C@@H]3C[C@H](O)[C@H]4C[C@@H](O)CC[C@]4(C)[C@H]3CC[C@@]21C` were, in that order, 6600 nM and 4.
